# Assay results: ChEMBL document CHEMBL1157465, “Design, synthesis, and biological evaluation of novel 3-aryl-4-(1H-indole-3yl)-1,5-dihydro-2H-pyrrole-2-ones as vascular endothelial growth factor receptor (VEGF-R) inhibitors” (J Med Chem, 2008)
# How the values were obtained:
# [1] = molecular target: Vascular endothelial growth factor receptor 2 (Homo sapiens, UniProt P35968); assay: Inhibition of human recombinant VEGFR2
# Procedure, shortened: (§1)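 Recombinant human tyrosine kinases (EPHB4, TIE2, VEGF-R2, VEGF-R3), expressed in Sf9 insect cells as GST- or His-fusions, with poly(Glu,Tyr) 4:1 as substrate. Conditions: 1 µM [γ-33P]ATP, pH 7.5 HEPES buffer with Mg/Mn, DTT and vanadate, 30 °C for 80 min, 1% DMSO. Ten concentrations were tested and IC50 came from scintillation counting of incorporated 33P.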
# Aurora kinase A = molecular target: T1, Aurora kinase A (Homo sapiens, UniProt O14965); assay: Inhibition of human recombinant Aurora A
# T1 sequence (O14965 whole entry): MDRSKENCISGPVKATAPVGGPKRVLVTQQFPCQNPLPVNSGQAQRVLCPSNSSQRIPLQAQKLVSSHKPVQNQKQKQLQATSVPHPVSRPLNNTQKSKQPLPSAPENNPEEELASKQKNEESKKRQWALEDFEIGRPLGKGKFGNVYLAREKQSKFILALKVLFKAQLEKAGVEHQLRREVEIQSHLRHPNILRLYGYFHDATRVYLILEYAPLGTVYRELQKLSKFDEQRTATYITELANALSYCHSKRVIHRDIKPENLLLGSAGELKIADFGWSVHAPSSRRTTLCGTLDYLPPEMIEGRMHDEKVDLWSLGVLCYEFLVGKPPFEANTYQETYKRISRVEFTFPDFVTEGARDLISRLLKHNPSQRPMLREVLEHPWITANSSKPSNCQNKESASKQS
# Procedure, shortened: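 Aurora-A or Aurora-B, human cDNA expressed in Sf9 cells as tagged recombinant protein, phosphorylating Tetra(LRRWSLG). Reactions used 60 mM HEPES pH 7.5, Mg2+/Mn2+ (3 mM each), 1.2 mM DTT, vanadate and 1 µM [γ-33P]ATP, ran 80 min at 30 °C and were stopped with 2% H3PO4.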
# [2] = molecular target: T2, Serine/threonine-protein kinase PLK4 (Homo sapiens, UniProt O00444); assay: Inhibition of human recombinant SAK
# T2 sequence (O00444 whole entry): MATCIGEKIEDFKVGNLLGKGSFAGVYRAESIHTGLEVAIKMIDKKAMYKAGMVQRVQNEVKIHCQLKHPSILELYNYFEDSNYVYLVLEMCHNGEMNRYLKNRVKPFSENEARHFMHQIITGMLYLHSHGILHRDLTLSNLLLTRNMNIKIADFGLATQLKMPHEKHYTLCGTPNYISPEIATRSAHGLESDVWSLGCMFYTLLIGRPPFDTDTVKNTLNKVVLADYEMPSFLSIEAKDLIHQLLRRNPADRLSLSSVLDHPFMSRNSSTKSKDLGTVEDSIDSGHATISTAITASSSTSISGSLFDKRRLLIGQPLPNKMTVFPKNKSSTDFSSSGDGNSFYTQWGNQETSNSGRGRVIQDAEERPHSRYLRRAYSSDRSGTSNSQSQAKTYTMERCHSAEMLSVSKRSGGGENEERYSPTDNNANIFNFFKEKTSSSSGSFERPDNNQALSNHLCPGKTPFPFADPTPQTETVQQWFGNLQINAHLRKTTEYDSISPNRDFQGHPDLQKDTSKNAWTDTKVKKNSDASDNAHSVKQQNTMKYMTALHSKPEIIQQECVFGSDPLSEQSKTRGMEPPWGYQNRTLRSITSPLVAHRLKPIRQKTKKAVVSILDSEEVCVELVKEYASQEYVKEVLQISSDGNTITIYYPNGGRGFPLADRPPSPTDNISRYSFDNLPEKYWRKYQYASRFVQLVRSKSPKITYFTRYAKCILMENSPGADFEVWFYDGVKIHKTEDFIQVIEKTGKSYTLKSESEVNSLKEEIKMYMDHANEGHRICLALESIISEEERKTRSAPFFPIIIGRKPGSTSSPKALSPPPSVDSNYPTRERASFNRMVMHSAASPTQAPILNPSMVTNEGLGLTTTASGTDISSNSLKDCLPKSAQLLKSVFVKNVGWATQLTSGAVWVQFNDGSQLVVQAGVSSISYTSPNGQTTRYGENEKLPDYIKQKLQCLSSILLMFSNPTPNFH
# Procedure, shortened: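 Human kinase expressed from cDNA in Sf9 cells (baculovirus) as GST- or His-tagged protein, affinity-purified. 10 compound concentrations, 1% DMSO final, 30 °C for 80 min. Stopped with H₃PO₄, 33P incorporation counted, IC50 derived.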
# [3] = molecular target: Vascular endothelial growth factor receptor 3 (Homo sapiens, UniProt P35916); assay: Inhibition of human recombinant VEGFR3; procedure, shortened: as §1
# Vascular endothelial growth factor receptor 3, sequence (P35916 whole entry): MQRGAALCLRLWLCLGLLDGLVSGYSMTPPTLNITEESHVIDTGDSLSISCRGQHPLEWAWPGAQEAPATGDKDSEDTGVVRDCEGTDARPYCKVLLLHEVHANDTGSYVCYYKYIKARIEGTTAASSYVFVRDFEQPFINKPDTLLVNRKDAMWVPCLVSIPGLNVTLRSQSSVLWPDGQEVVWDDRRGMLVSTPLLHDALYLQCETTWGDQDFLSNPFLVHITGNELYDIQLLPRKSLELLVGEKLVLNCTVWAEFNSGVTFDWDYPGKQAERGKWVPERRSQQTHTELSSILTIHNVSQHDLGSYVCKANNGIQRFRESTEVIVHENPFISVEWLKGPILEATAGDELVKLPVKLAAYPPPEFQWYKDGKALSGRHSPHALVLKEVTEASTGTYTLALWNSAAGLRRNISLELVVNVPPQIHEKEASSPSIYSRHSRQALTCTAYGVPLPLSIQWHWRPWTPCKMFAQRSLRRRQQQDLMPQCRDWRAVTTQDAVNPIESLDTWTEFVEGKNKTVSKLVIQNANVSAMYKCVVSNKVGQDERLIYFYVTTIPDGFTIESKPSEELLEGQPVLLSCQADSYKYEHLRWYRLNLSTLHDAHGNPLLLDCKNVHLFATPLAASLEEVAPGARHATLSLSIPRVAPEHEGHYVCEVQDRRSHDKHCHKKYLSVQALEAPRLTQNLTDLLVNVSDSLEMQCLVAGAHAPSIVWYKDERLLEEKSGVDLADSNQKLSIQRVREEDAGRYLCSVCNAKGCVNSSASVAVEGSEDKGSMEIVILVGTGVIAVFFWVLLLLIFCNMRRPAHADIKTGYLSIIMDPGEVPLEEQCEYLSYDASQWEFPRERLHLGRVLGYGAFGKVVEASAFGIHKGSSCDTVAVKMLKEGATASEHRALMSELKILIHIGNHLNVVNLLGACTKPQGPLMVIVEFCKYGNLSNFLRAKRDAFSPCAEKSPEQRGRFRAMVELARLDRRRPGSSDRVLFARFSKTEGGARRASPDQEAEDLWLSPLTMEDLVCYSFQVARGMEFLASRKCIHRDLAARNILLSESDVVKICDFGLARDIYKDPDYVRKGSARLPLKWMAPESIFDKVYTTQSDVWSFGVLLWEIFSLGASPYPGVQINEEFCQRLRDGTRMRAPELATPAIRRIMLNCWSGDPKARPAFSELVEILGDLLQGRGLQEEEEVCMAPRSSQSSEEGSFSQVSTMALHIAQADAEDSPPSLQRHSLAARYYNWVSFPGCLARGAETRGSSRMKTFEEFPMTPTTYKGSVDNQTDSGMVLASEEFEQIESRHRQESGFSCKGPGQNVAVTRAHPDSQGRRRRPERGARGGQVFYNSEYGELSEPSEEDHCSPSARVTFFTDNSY
# Vascular endothelial growth factor receptor 2, sequence (P35968 whole entry, the tested form may be a part): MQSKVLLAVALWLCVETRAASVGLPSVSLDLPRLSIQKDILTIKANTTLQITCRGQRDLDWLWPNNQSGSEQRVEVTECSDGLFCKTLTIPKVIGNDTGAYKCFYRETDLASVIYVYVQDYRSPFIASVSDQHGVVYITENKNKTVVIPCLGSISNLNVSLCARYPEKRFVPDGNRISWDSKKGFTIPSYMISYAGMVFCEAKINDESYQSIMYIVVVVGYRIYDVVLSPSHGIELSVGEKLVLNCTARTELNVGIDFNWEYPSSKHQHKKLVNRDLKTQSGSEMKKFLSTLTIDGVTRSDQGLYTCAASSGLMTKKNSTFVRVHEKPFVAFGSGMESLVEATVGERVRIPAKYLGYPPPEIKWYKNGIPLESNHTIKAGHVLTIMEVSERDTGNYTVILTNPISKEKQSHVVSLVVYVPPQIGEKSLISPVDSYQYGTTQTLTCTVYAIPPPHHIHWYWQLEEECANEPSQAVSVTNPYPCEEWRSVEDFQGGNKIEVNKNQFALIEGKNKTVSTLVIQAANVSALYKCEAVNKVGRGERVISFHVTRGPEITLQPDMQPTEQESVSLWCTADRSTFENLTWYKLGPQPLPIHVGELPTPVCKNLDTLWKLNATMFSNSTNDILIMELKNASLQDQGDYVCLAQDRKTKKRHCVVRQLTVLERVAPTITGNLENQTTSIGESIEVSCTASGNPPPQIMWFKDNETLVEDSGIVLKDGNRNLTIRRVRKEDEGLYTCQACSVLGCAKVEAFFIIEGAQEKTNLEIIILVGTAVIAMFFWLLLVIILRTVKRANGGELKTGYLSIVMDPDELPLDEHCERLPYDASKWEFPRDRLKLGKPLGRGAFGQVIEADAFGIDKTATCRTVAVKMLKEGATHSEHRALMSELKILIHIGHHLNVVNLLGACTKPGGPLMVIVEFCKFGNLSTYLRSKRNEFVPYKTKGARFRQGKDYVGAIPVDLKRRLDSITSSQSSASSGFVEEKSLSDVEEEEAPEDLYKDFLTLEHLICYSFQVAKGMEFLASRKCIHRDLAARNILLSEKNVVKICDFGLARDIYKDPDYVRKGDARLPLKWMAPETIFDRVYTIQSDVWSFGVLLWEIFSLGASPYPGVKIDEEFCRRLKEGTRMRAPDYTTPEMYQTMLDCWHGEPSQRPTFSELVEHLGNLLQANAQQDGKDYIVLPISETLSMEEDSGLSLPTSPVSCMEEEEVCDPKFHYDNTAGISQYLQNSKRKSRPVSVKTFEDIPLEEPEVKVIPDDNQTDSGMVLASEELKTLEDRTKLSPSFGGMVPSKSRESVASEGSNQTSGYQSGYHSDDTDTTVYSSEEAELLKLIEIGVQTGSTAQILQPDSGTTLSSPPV
smiles,measurement,setting,value
COc1cc(C2=C(c3cn(C)c4ccccc34)C(=O)NC2)cc(OC)c1OC,IC50,[1],15 µM
same,IC50,Aurora kinase A,3.2 µM
same,IC50,[2],9.2 µM
same,IC50,[3],11 µM
COc1cc(C2=C(c3c[nH]c4ccccc34)CNC2=O)cc(OC)c1OC,IC50,[1],0.031 µM
same,IC50,Aurora kinase A,16 µM
same,IC50,[2],10 µM
same,IC50,[3],0.037 µM
COc1ccc(C2=C(c3c[nH]c4ccccc34)C(=O)NC2)cc1,IC50,[1],13 µM
same,IC50,Aurora kinase A,16 µM
same,IC50,[2],12 µM
same,IC50,[3],8.7 µM
COc1cc(C2=C(c3c[nH]c4ccccc34)C(=O)NC2)cc(OC)c1OC,IC50,[1],11 µM
same,IC50,Aurora kinase A,3.2 µM
same,IC50,[2],7.7 µM
same,IC50,[3],9.4 µM
COc1cc(C2=C(c3cn(COC(C)(C)C)c4ccccc34)CNC2=O)cc(OC)c1OC,IC50,[1],4.4 µM
same,IC50,Aurora kinase A,30 µM
same,IC50,[2],28 µM
same,IC50,[3],4.8 µM
COc1cc(C2=C(c3cn(CC(O)CO)c4ccccc34)CNC2=O)cc(OC)c1OC (centres undefined),IC50,[1],4.2 µM
same,IC50,Aurora kinase A,47 µM
same,IC50,[2],16 µM
same,IC50,[3],2.5 µM
